The source made the active and inactive calls. The rule behind the calls is not given here.
Experiments:
Cannabinoid receptor 2 = Cannabinoid receptor 2 (Homo sapiens, UniProt P34972); assay: Displacement of [3H]CP-55940 from human recombinant CB2 receptor expressed in HEK cells; format: cell-based, HEK293
Procedure, shortened: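 Membranes came from HEK cells transfected with human CB2. IC50 values were converted to Ki by Cheng-Prusoff. Values are means of at least three experiments, each in duplicate.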

Homo sapiens = species on record: Homo sapiens; assay: Ratio of Ki for human recombinant CB2 receptor to human recombinant CB1 receptor
Cannabinoid receptor 1 [1] = target: Cannabinoid receptor 1 (Homo sapiens, UniProt P21554); assay: biochemical; format: cell-based, HEK293
Cannabinoid receptor 1 (Homo sapiens, UniProt P21554), sequence (P21554 whole entry): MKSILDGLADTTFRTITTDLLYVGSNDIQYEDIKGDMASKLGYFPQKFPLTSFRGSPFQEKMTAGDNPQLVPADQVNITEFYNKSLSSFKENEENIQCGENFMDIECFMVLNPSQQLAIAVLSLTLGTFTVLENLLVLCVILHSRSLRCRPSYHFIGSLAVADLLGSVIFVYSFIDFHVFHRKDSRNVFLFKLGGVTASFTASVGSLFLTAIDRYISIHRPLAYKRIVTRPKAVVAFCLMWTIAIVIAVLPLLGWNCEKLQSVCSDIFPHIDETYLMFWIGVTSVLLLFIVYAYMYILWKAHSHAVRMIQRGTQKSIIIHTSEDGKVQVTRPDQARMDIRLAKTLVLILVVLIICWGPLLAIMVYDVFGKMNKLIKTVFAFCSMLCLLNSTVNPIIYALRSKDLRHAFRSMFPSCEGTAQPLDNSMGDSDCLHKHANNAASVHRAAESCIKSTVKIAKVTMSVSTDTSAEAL

Cannabinoid receptor 1 [2] = target: Cannabinoid receptor 1 (Mus musculus, UniProt P47746); assay: Activity at mouse CB1 receptor in mouse N18TG2 cells assessed as forskolin-induced cAMP formation; format: functional, cell-based
Cannabinoid receptor 1 (Mus musculus, UniProt P47746), sequence (P47746 whole entry): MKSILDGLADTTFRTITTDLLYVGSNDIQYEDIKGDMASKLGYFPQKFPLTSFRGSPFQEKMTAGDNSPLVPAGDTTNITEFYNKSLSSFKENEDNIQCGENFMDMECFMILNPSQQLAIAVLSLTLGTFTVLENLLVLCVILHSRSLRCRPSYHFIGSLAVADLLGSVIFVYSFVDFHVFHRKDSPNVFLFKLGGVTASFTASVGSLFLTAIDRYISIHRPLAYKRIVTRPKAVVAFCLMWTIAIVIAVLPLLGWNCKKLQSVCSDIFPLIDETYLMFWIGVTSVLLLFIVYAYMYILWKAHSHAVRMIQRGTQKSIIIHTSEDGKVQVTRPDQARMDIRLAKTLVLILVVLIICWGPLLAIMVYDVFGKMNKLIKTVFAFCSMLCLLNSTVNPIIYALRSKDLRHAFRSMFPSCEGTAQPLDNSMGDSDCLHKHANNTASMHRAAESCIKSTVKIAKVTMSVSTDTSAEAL
Procedure, shortened: (§1)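 Intact confluent mouse N18TG2 neuroblastoma cells were stimulated for 10 min at 37 °C with 1 µM forskolin in serum-free DMEM with 20 mM HEPES, 0.1 mg/mL BSA and 0.1 mM IBMX. Compounds were given at various concentrations, with vehicle 0.1% methanol. Cells were then extracted with ethanol and cAMP was measured by kit.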

[3] = target: Cannabinoid receptor 1 (Mus musculus) (UniProt P47746); assay: Antagonist activity at mouse CB1 receptor in mouse N18TG2 cells assessed as forskolin-induced cAMP formation in presence of WIN-55212-2; format: functional, cell-based
Cannabinoid receptor 1 (Mus musculus), sequence (P47746 whole entry): as above
Procedure, shortened: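 Intact confluent N18TG2 cells were exposed to compound with or without the CB1 agonist WIN55,212-2 at 100 nM, in the presence and absence of 1 µM forskolin. Incubation was 10 min at 37 °C in serum-free DMEM with HEPES, BSA and IBMX, vehicle 0.1% methanol. cAMP in ethanol extracts was quantified by kit.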

[4] = target: Cannabinoid receptor 1 (Mus musculus) (UniProt P47746); assay: Activity at mouse CB1 receptor in mouse N18TG2 cells assessed as inhibition of forskolin-induced cAMP formation at 200 to 300 nM; format: functional, cell-based; procedure, shortened: as §1

Cannabinoid receptor 2, sequence (P34972 whole entry): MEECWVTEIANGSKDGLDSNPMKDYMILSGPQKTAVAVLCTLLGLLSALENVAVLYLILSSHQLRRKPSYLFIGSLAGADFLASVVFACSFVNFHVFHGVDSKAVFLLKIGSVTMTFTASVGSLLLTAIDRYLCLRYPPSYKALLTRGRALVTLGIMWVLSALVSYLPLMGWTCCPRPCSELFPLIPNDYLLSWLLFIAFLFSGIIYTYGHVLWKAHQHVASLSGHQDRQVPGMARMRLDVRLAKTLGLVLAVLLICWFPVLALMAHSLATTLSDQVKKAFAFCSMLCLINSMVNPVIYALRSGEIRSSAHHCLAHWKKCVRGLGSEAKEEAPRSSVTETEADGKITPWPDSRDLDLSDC

SMILES	Ki (Cannabinoid receptor 2) [nM]	IC50 (Cannabinoid receptor 2; read-out: IC50) [nM]	Ratio Ki (Homo sapiens)	IC50 (Cannabinoid receptor 1 [1]) [nM]	Ki (Cannabinoid receptor 1 [1]) [nM]	EC50 (Cannabinoid receptor 1 [2]) [nM]	Activity [3]	Activity [4]	IC50 (Cannabinoid receptor 2; hek293)
Cc1c(C(=O)NC2CCCCC2)nn(-c2ccc(Cl)c(Cl)c2)c1-n1c(C)ccc1C	1.3	1.7	0.093	25	14	–	–	–	–
Cc1c(C(=O)NCc2ccc(Cl)c(Cl)c2)nn(-c2ccc(Cl)cc2Cl)c1-n1cccc1	510	650	–	–	–	–	–	–	–
Cc1nn(-c2ccc(Cl)cc2)c(-n2cccc2)c1C(=O)NN1CCCCC1	> 3940	–	–	> 5000	> 2820	–	–	–	–
Cc1c(C(=O)NN2CCCCC2)nn(-c2ccc(Cl)cc2Cl)c1-n1cccc1	1730	200	0.94	3300	1850	–	–	–	–
Cc1c(C(=O)NN2CCCCC2)nn(-c2ccc(Cl)cc2)c1-n1cccc1	2180	2770	19.8	200	110	–	–	–	–
Cc1c(C(=O)NN2CCCCC2)nn(-c2ccc(Cl)c(Cl)c2)c1-n1c(C)ccc1C	29	37	–	–	–	–	–	–	–
Cc1c(C(=O)NN2CCCCC2)nn(-c2ccc(F)cc2F)c1-n1cccc1	2400	3000	–	–	–	–	–	–	–
N#Cc1c(C(=O)NN2CCCCC2)nn(-c2ccc(Cl)cc2)c1-n1cccc1	> 3940	–	> 1.4	5000	2820	–	–	–	–
Cc1c(C(=O)NC2CCCCC2)nn(-c2ccc(F)cc2F)c1-n1cccc1	65	83	–	–	–	–	–	–	–
O=C(NN1CCCCC1)c1cc(-n2cccc2)n(-c2ccc(Cl)cc2)n1	> 3940	–	–	–	–	–	–	–	–
Cc1c(C(=O)NN2CCOCC2)nn(-c2ccc(F)cc2F)c1-n1cccc1	> 3940	> 5000	–	> 5000	> 2820	–	–	–	–
Cc1c(C(=O)NC2CCCCC2)nn(-c2ccc(Cl)c(Cl)c2)c1-n1cccc1	1.7	2.2	0.3	10	5.6	1	Active	inactive	–
Cc1c(C(=O)NCc2ccc(Cl)c(Cl)c2)nn(-c2ccc(Cl)c(Cl)c2)c1-n1c(C)ccc1C	1370	1740	4.89	500	280	–	–	–	–
Cc1nn(-c2ccc(Cl)cc2)c(-n2cccc2)c1C(=O)NCc1ccc(Cl)c(Cl)c1	> 3940	–	–	–	–	–	–	–	–
Cc1c(C(=O)NCC2CCCCC2)nn(-c2ccc(Cl)cc2)c1-n1cccc1	390	500	3.55	200	110	–	–	–	–
Cc1c(C(=O)NN2CCCCC2)nn(-c2ccc(Cl)cc2Cl)c1-n1c(C)ccc1C	980	1240	25.8	67	38	–	–	–	–
Cc1c(C(=O)NCc2ccc(Cl)c(Cl)c2)nn(-c2ccc(F)cc2F)c1-n1cccc1	390	500	–	–	–	–	–	–	–

SMILES	Ki (Cannabinoid receptor 2) [nM]	IC50 (Cannabinoid receptor 2; read-out: IC50) [nM]	Ratio Ki (Homo sapiens)	IC50 (Cannabinoid receptor 1 [1]) [nM]	Ki (Cannabinoid receptor 1 [1]) [nM]	EC50 (Cannabinoid receptor 1 [2]) [nM]	Activity [3]	Activity [4]	IC50 (Cannabinoid receptor 2; hek293)
O=C(NN1CCCCC1)c1cc(-n2cccc2)n(-c2ccccc2)n1	> 3940	–	–	> 5000	> 2820	–	–	–	–
Cc1c(C(=O)NC2CCCCC2)nn(-c2c(Cl)cc(Cl)cc2Cl)c1-n1c(C)ccc1C	390	500	–	–	–	–	–	–	–
Cc1c(C(=O)NCc2ccc(Cl)c(Cl)c2)nn(-c2ccc(Cl)cc2Cl)c1-n1c(C)ccc1C	3940	5000	141	50	28	25	–	inactive	–
Cc1c(C(=O)NC2CCCCC2)nn(-c2ccc(Cl)cc2Cl)c1-n1cccc1	64	81	1.14	100	56	–	–	–	–
Cc1c(C(=O)NN2CCCCC2)nn(-c2ccccc2)c1-n1cccc1	> 3940	–	–	> 5000	> 2820	–	–	–	Not Active
Cc1c(C(=O)NN2CCCCC2)nn(-c2c(Cl)cc(Cl)cc2Cl)c1-n1cccc1	> 3940	> 5000	> 2.19	3200	1800	–	–	–	–
Cc1c(C(=O)NCc2ccc(Cl)c(Cl)c2)nn(-c2c(Cl)cc(Cl)cc2Cl)c1-n1cccc1	> 3940	> 5000	–	–	–	–	–	–	–
Cc1c(C(=O)NN2CCCCC2)nn(-c2ccc(Cl)c(Cl)c2)c1-n1cccc1	20	25	–	–	–	–	–	–	–
N#Cc1c(C(=O)NN2CCCCC2)nn(-c2ccccc2)c1-n1cccc1	> 3940	–	–	> 5000	> 2820	–	–	–	–
Cc1c(C(=O)NC2CCCCC2)nn(-c2ccc(F)cc2F)c1-n1c(C)ccc1C	570	720	–	–	–	–	–	–	–
Cc1c(C(=O)NCc2ccc(Cl)c(Cl)c2)nn(-c2ccc(Cl)c(Cl)c2)c1-n1cccc1	150	190	–	–	–	–	–	–	–
Cc1c(C(=O)NC2CCCCC2)nn(-c2ccc(Cl)cc2Cl)c1-n1c(C)ccc1C	87	110	2.07	74	42	–	–	–	–
Cc1c(C(=O)NCc2ccc(Cl)c(Cl)c2)nn(-c2ccc(F)cc2F)c1-n1c(C)ccc1C	> 3940	> 5000	> 113	62	35	> 60	–	–	–
Cc1c(C(=O)NN2CCCCC2)nn(-c2c(Cl)cc(Cl)cc2Cl)c1-n1c(C)ccc1C	> 3940	> 5000	> 35.8	200	110	–	–	–	–
O=C(NC1CCCCC1)c1cc(-n2cccc2)n(-c2ccc(Cl)cc2)n1	1750	2220	6.25	500	280	–	–	–	–
Cc1c(C(=O)NN2CCCCC2)nn(-c2ccc(F)cc2F)c1-n1c(C)ccc1C	> 3940	> 5000	–	–	–	–	–	–	–
N#Cc1c(C(=O)NCc2ccc(Cl)c(Cl)c2)nn(-c2ccccc2)c1-n1cccc1	> 3940	> 5000	–	–	–	–	–	–	–

Source: ChEMBL document CHEMBL1142276, “Synthesis, cannabinoid receptor affinity, and molecular modeling studies of substituted 1-aryl-5-(1H-pyrrol-1-yl)-1H-pyrazole-3-carboxamides” (J Med Chem, 2008)
